Data from ChEMBL document CHEMBL3286102, “Benzofuran derivatives as anticancer inhibitors of mTOR signaling” (Eur J Med Chem, 2014).
Calls of active or inactive are those of the source. No cut-off for these calls is given here.

Legend:
SQ20B = assay: Cytotoxicity against human SQ20B cells after 72 hrs by MTT assay; type: functional, cell-based
Method in brief: (§1)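 Monolayer culture in RPMI with 10% fetal calf serum, 2 mM glutamine, penicillin/streptomycin, 37 °C, humidified 5% CO2, checked for Mycoplasma. Cells seeded at 2 × 10³/well; after drug exposure, 0.4 mg/ml MTT for 4 h at 37 °C. Formazan dissolved in DMSO, absorbance read at 560 nm. Untreated cells served as positive control, drug medium without cells as negative control.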

COLO 205 = assay: Cytotoxicity against human COLO205 cells after 72 hrs by MTT assay; type: functional, cell-based; method in brief: as §1
HOP-62 = assay: Cytotoxicity against human HOP62 cells after 72 hrs by MTT assay; type: functional, cell-based; method in brief: as §1
mTORC1 (Homo sapiens) [1] = biological target: T1, mTORC1 (Homo sapiens) (UniProt P42345+Q8N122+Q9BVC4); assay: Inhibition of mTORC1 in human COLO205 cells assessed as reduction of S6 phosphorylation at 0.1 to 8 uM after 24 hrs by Western blotting; type: cell-based; settings: COLO 205
T1 sequence (Q8N122 whole entry, looked up, other chains not shown): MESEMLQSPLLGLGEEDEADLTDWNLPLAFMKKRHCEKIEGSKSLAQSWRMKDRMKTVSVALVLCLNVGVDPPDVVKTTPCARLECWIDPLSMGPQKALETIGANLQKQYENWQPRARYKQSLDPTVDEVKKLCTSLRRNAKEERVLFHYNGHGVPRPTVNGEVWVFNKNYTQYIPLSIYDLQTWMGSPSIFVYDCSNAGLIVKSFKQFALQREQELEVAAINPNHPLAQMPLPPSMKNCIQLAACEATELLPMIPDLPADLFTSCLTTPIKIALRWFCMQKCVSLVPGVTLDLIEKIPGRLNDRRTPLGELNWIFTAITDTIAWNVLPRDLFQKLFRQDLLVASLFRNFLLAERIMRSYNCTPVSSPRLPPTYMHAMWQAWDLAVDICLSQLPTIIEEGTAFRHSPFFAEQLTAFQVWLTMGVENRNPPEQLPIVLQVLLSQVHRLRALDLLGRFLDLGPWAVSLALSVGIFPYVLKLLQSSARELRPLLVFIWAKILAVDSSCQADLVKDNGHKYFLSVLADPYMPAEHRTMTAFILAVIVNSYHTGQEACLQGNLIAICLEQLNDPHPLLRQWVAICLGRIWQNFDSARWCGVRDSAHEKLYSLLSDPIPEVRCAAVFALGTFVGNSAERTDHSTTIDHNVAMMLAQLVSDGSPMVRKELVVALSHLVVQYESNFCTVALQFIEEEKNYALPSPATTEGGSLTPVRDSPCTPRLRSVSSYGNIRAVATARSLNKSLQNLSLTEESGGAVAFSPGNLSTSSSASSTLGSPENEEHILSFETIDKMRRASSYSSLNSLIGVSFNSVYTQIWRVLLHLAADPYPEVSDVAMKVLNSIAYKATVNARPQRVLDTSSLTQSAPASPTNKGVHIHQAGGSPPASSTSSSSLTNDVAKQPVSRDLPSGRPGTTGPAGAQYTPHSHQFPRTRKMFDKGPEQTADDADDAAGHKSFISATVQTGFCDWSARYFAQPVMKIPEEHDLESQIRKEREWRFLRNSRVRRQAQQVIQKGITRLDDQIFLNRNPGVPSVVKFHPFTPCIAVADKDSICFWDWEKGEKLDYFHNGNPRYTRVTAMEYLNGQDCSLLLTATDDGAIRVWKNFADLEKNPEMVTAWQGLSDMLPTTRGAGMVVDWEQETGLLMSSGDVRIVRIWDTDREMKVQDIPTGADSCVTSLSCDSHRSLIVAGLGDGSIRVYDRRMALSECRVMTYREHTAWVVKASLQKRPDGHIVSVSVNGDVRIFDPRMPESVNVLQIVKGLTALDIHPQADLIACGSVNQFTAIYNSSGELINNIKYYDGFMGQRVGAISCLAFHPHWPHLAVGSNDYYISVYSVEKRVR
T1 sequence (Q9BVC4 whole entry, looked up, other chains not shown): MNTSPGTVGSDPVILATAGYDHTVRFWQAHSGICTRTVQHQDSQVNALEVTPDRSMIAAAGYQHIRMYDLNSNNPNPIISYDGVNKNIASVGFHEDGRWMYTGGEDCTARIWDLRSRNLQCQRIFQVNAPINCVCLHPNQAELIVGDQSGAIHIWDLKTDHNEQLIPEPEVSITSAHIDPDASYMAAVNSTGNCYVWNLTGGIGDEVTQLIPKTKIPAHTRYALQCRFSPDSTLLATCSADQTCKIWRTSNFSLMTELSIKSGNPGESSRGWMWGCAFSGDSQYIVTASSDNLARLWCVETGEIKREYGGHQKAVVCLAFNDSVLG
Method in brief: (§2)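 Membranes were blocked in 5% milk/0.05% Tween 20-PBS and probed overnight with primary antibody against p-S6, p-4EBP1 or p-Akt (S473). Detection used HRP secondary antibody and enhanced chemiluminescence.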

mTORC1 (Homo sapiens) [2] = biological target: T1, mTORC1 (Homo sapiens); assay: Inhibition of mTORC1 in human SK-HEP1 cells assessed as reduction of 4-EBP1 phosphorylation at 0.1 to 8 uM after 24 hrs by Western blotting; type: cell-based; method in brief: as §2
mTORC1 (Homo sapiens) [3] = biological target: T1, mTORC1 (Homo sapiens); assay: Inhibition of mTORC1 in human COLO205 cells assessed as reduction of 4-EBP1 phosphorylation at 0.1 to 8 uM after 24 hrs by Western blotting; type: cell-based; settings: COLO 205; method in brief: as §2
mTORC1 (Homo sapiens) [4] = biological target: T1, mTORC1 (Homo sapiens); assay: Inhibition of mTORC1 in human SK-HEP1 cells assessed as reduction of S6 phosphorylation at 0.1 to 8 uM after 24 hrs by Western blotting; type: cell-based; method in brief: as §2
mTORC1 (Homo sapiens) [5] = biological target: T1, mTORC1 (Homo sapiens); assay: Inhibition of mTORC1 in human SK-HEP1 cells assessed as AKT phosphorylation at Ser473 at 0.1 to 8 uM after 24 hrs by Western blotting; type: cell-based; method in brief: as §2
mTORC1 (Homo sapiens) [6] = biological target: T1, mTORC1 (Homo sapiens); assay: Inhibition of mTORC1 in human COLO205 cells assessed as AKT phosphorylation at Ser473 at 0.1 to 8 uM after 24 hrs by Western blotting; type: cell-based; settings: COLO 205; method in brief: as §2

SMILES | IC50 (SQ20B) | also measured
c1ccc(-c2cc3c(CN4CCC(N5CCCCC5)CC4)cccc3o2)cc1 | 7.5 µM | 
COc1ccc2oc(-c3ccccc3)cc2c1CN1CCC(N2CCCCC2)CC1 | 2.5 µM | 
Oc1ccc2c(ccn2Cc2ccccc2)c1CN1CCC(N2CCCCC2)CC1 | 17 µM | 
O=S(=O)(Nc1ccc2oc(-c3ccccc3)cc2c1CN1CCC(N2CCCCC2)CC1)C(F)(F)F | 2.1 µM | 
Oc1ccc2oc(-c3ccccc3Cl)cc2c1CN1CCC(N2CCCCC2)CC1 | 2.6 µM | 
COc1cccc2cc(-c3nc([C@H]4CC[C@H](C(=O)O)CC4)n4ncnc(N)c34)[nH]c12 |  | Activity (COLO 205): Active; Activity (HOP-62): Active
Oc1ccc2occ(-c3ccccc3)c2c1CN1CCC(N2CCCCC2)CC1 | 11 µM | 
Cc1c(-c2ccccc2)oc2ccc(O)c(CN3CCC(N4CCCCC4)CC3)c12 | 1.2 µM | 
OCc1c(-c2ccccc2)oc2ccc(O)c(CN3CCC(N4CCCCC4)CC3)c12 | 3.4 µM | 
COc1ccc2oc(-c3ccccc3OCc3ccccc3)cc2c1CN1CCC(N(C)C)CC1 | 0.46 µM | inhibition (mTORC1 (Homo sapiens) [1]): Active; inhibition (mTORC1 (Homo sapiens) [2]): Active; Activity (COLO 205): Active; inhibition (mTORC1 (Homo sapiens) [3]): Active; Activity (HOP-62): Active; inhibition (mTORC1 (Homo sapiens) [4]): Active
O=S(=O)(Oc1ccc2oc(-c3ccccc3)cc2c1CN1CCC(N2CCCCC2)CC1)C(F)(F)F | 2.8 µM | 
c1ccc(-c2cc3c(CN4CCC(N5CCCCC5)CC4)nccc3o2)cc1 | 18 µM | 
Oc1ccc2oc(-c3ccc(Cl)cc3)cc2c1CN1CCC(N2CCCCC2)CC1 | 0.86 µM | 
CCOC(=O)c1c(-c2ccccc2)oc2ccc(O)c(CN3CCC(N4CCCCC4)CC3)c12 | 1.5 µM | 
COc1cccc(-c2cc3c(CN4CCC(N5CCCCC5)CC4)c(O)ccc3o2)c1 | 2 µM | 
Oc1ccc2[nH]c(-c3ccccc3)nc2c1CN1CCC(N2CCCCC2)CC1 | 21 µM | 
Cn1c(-c2ccccc2)cc2c(CN3CCC(N4CCCCC4)CC3)c(O)ccc21 | 19 µM | 

SMILES | IC50 (SQ20B) | also measured
CO[C@H]1C[C@@H]2CC[C@@H](C)[C@@](O)(O2)C(=O)C(=O)N2CCCC[C@H]2C(=O)O[C@H]([C@H](C)C[C@@H]2CC[C@@H](O)[C@H](OC)C2)CC(=O)[C@H](C)/C=C(\C)[C@@H](O)[C@@H](OC)C(=O)[C@H](C)C[C@H](C)/C=C/C=C/C=C/1C |  | inhibition (mTORC1 (Homo sapiens) [1]): Active; inhibition (mTORC1 (Homo sapiens) [2]): Active; inhibition (mTORC1 (Homo sapiens) [3]): Active; inhibition (mTORC1 (Homo sapiens) [4]): Active
Oc1ccc2oc(-c3ccccc3)cc2c1CN1CCC(N2CCCCC2)CC1 | 1.4 µM | Activity (COLO 205): Active; Activity (HOP-62): Active
CO[C@H]1C[C@@H]2CC[C@@H](C)[C@@](O)(O2)C(=O)C(=O)N2CCCC[C@H]2C(=O)O[C@H]([C@H](C)C[C@@H]2CC[C@@H](OCCO)[C@H](OC)C2)CC(=O)[C@H](C)/C=C(\C)[C@@H](O)[C@@H](OC)C(=O)[C@H](C)C[C@H](C)/C=C/C=C/C=C/1C [EVEROLIMUS] | 7.3 µM | inhibition (mTORC1 (Homo sapiens) [1]): Active; inhibition (mTORC1 (Homo sapiens) [2]): Active; Activity (COLO 205): Active; inhibition (mTORC1 (Homo sapiens) [5]): inactive; inhibition (mTORC1 (Homo sapiens) [3]): Active; inhibition (mTORC1 (Homo sapiens) [6]): inactive; Activity (HOP-62): inactive; inhibition (mTORC1 (Homo sapiens) [4]): Active
Oc1ccc2oc(-c3ccccc3OCc3ccccc3)cc2c1CN1CCC(N2CCCCC2)CC1 | 0.38 µM | Activity (COLO 205): Active; Activity (HOP-62): Active
Oc1ccc2oc(-c3cccc(Cl)c3)cc2c1CN1CCC(N2CCCCC2)CC1 | 0.92 µM | 
COc1ccc(-c2cc3c(CN4CCC(N(C)C)CC4)c(O)ccc3o2)cc1 | 1.2 µM | 
Oc1ccc2oc(-c3cccc4ccccc34)cc2c1CN1CCC(N2CCCCC2)CC1 | 0.86 µM | 
Oc1ccc2oc(-c3cccs3)cc2c1CN1CCC(N2CCCCC2)CC1 | 2.7 µM | 
Oc1ccc2cc(-c3ccccc3)oc2c1CN1CCC(N2CCCCC2)CC1 | 11 µM | 
COc1ccc(-c2cc3c(CN4CCC(N5CCCCC5)CC4)c(O)ccc3o2)c(OC)c1 | 1.1 µM | 
Oc1ccc2oc(-c3ccco3)cc2c1CN1CCC(N2CCCCC2)CC1 | 4 µM | 
COc1ccccc1-c1cc2c(CN3CCC(N4CCCCC4)CC3)c(O)ccc2o1 | 1.3 µM | 
Oc1ccc2oc(-c3ccc4ccccc4c3)cc2c1CN1CCC(N2CCCCC2)CC1 | 2.8 µM | 
Oc1ccc2oc(-c3ccc(Cl)c(Cl)c3)cc2c1CN1CCC(N2CCCCC2)CC1 | 2.3 µM | 
COc1ccc(-c2cc3c(CN4CCC(N5CCCCC5)CC4)c(O)ccc3o2)cc1 | 0.85 µM | 
Oc1ccc2oc(-c3ccccc3)nc2c1CN1CCC(N2CCCCC2)CC1 | 6.5 µM | 
CN(C)Cc1c(O)ccc2oc(-c3ccccc3)cc12 | 32 µM | 
